In ChEMBL document CHEMBL1123589, “Phenylpiperazine-based radiopharmaceuticals for brain imaging. 3. Synthesis and evaluation of radioiodinated 1-alkyl-4-phenylpiperazines” (J Med Chem, 1987):

Assays:
Conditions in all cases: in vivo
Rattus norvegicus [1] = experiment: The biodistribution of the [125I]-labeled compound in rats after intravenous injection was evaluated in adrenal at 0.25 hrs; value ranges from 0.58-0.61 (ID.kg/g); type: ADME, organism-based
Outline: (§1)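 Male Sprague-Dawley rats (250–300 g) under ether anesthesia were given an iv injection of no-carrier-added 125I-labelled agent (10–15 μCi in 0.1 mL saline). The agent was iodinated with chloramine-T in acetate buffer and purified by C-18 HPLC. Groups of N = 3 were killed at 0.25, 1 and 4 h. Blood and tissues were weighed and γ-counted. Values are % ID·kg/g, mean (range).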

Rattus norvegicus [2] = experiment: The biodistribution of the [125I]-labeled compound in rats after intravenous injection was evaluated in adrenal at 1.00 hrs; value ranges from 0.83-0.85 (ID.kg/g); type: ADME, organism-based; outline: as §1
Rattus norvegicus [3] = experiment: The biodistribution of the [125I]-labeled compound in rats after intravenous injection was evaluated in adrenal at 4.00 hrs; value ranges from 0.90-0.97 (ID.kg/g); type: ADME, organism-based; outline: as §1
Rattus norvegicus [4] = experiment: The biodistribution of the [125I]-labeled compound in rats after intravenous injection was evaluated in blood at 0.25 hrs (ID.kg/g); type: ADME, organism-based; outline: as §1
Rattus norvegicus [5] = experiment: The biodistribution of the [125I]-labeled compound in rats after intravenous injection was evaluated in blood at 1.00 hrs (ID.kg/g); type: ADME, organism-based; outline: as §1
Rattus norvegicus [6] = experiment: The biodistribution of the [125I]-labeled compound in rats after intravenous injection was evaluated in blood at 4.00 hrs (ID.kg/g); type: ADME, organism-based; outline: as §1
Rattus norvegicus [7] = experiment: The biodistribution of the [125I]-labeled compound in rats after intravenous injection was evaluated in brain at 0.25 hrs (ID.kg/g); type: ADME, organism-based; outline: as §1
Rattus norvegicus [8] = experiment: The biodistribution of the [125I]-labeled compound in rats after intravenous injection was evaluated in heart at 0.25 hrs; value ranges from 0.11-0.15 (ID.kg/g); type: ADME, organism-based; outline: as §1
Rattus norvegicus [9] = experiment: The biodistribution of the [125I]-labeled compound in rats after intravenous injection was evaluated in heart at 1.00 hrs (ID.kg/g); type: ADME, organism-based; outline: as §1
Rattus norvegicus [10] = experiment: The biodistribution of the [125I]-labeled compound in rats after intravenous injection was evaluated in lung at 4.00 hrs; value ranges from 0.19-0.25 (ID.kg/g); type: ADME, organism-based
Outline: (§2)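 Male Sprague-Dawley rats (250–300 g), under ether anesthesia, given 10–15 μCi of the NCA ¹²⁵I-labeled agent iv in 0.1 mL saline. Groups of N = 3 were killed at 0.25, 1 or 4 h. Blood and tissues were removed, weighed and counted in a γ-well scintillation counter. Values are mean % ID·kg/g (range).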

Rattus norvegicus [11] = experiment: The biodistribution of the [125I]-labeled compound in rats after intravenous injection was evaluated in muscle at 0.25 hrs (ID.kg/g); type: ADME, organism-based, Muscle tissue
Outline: (§3)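 Male Sprague-Dawley rats (250–300 g) under ether anesthesia given iv 0.1 mL saline containing 10–15 μCi of NCA ¹²⁵I-labeled agent (chloramine-T iodination, HPLC-purified). Groups of 3 killed at 0.25, 1 and 4 h. Blood and tissues excised, weighed and γ-counted. Values are mean (range) of % injected dose × body mass (kg) per gram of tissue.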

Rattus norvegicus [12] = experiment: The biodistribution of the [125I]-labeled compound in rats after intravenous injection was evaluated in muscle at 4.00 hrs (ID.kg/g); type: ADME, organism-based, Muscle tissue; outline: as §3
Rattus norvegicus [13] = experiment: The biodistribution of the [125I]-labeled compound in rats after intravenous injection was evaluated in thyroid at 0.25 hrs; value ranges from 1.12-1.29 (ID.kg/g); type: ADME, organism-based, Thyroid gland; outline: as §3
Rattus norvegicus [14] = experiment: The biodistribution of the [125I]-labeled compound in rats after intravenous injection was evaluated in thyroid at 1.00 hrs; value ranges from 1.22-1.36 (ID.kg/g); type: ADME, organism-based, Thyroid gland; outline: as §3
Rattus norvegicus [15] = experiment: The biodistribution of the [125I]-labeled compound in rats after intravenous injection was evaluated in brain at 4.00 hrs; value ranges from 0.17-0.21 (ID.kg/g); type: ADME, organism-based; outline: as §1
Rattus norvegicus [16] = experiment: The biodistribution of the [125I]-labeled compound in rats after intravenous injection was evaluated in fat at 0.25 hr (ID. kg/g); type: ADME, organism-based, Adipose tissue; outline: as §1
Rattus norvegicus [17] = experiment: The biodistribution of the [125I]-labeled compound in rats after intravenous injection was evaluated in fat at 1.00 hrs (ID.kg/g); type: ADME, organism-based, Adipose tissue; outline: as §1
Rattus norvegicus [18] = experiment: The biodistribution of the [125I]-labeled compound in rats after intravenous injection was evaluated in brain at 1.00 hrs; value ranges from 0.23-0.32 (ID.kg/g); type: ADME, organism-based; outline: as §1
Rattus norvegicus [19] = experiment: The biodistribution of the [125I]-labeled compound in rats after intravenous injection was evaluated in fat at 4.00 hrs (ID.kg/g); type: ADME, organism-based, Adipose tissue; outline: as §1
Rattus norvegicus [20] = experiment: The biodistribution of the [125I]-labeled compound in rats after intravenous injection was evaluated in kidney at 4.00 hrs; value ranges from 0.18-0.23 (ID.kg/g); type: ADME, organism-based; outline: as §2
Rattus norvegicus [21] = experiment: The biodistribution of the [125I]-labeled compound in rats after intravenous injection was evaluated in liver at 0.25 hr; value ranges from 0.19-0.27 (ID.kg/g); type: ADME, organism-based; outline: as §2
Rattus norvegicus [22] = experiment: The biodistribution of the [125I]-labeled compound in rats after intravenous injection was evaluated in liver at 4.00 hrs; value ranges from 0.42-0.55 (ID.kg/g); type: ADME, organism-based; outline: as §2
Rattus norvegicus [23] = experiment: The biodistribution of the [125I]-labeled compound in rats after intravenous injection was evaluated in lung at 0.25 hrs; value ranges from 0.55-0.57 (ID.kg/g); type: ADME, organism-based; outline: as §2
Rattus norvegicus [24] = experiment: The biodistribution of the [125I]-labeled compound in rats after intravenous injection was evaluated in lung at 1.00 hrs; value ranges from 0.33-0.37 (ID.kg/g); type: ADME, organism-based; outline: as §2
Rattus norvegicus [25] = experiment: The biodistribution of the [125I]-labeled compound in rats after intravenous injection was evaluated in liver at 1.00 hrs; value ranges from 0.34-0.44 (ID.kg/g); type: ADME, organism-based; outline: as §2
Rattus norvegicus [26] = experiment: The biodistribution of the [125I]-labeled compound in rats after intravenous injection was evaluated in kidney at 0.25 hr; value ranges from 0.37-0.45 (ID.kg/g); type: ADME, organism-based; outline: as §2
Rattus norvegicus [27] = experiment: The biodistribution of the [125I]-labeled compound in rats after intravenous injection was evaluated in kidney at 1.00 hrs; value ranges from 0.29-0.35 (ID.kg/g); type: ADME, organism-based; outline: as §2
Rattus norvegicus [28] = experiment: The biodistribution of the [125I]-labeled compound in rats after intravenous injection was evaluated in heart at 4.00 hrs; value ranges from 0.05-0.06 (ID.kg/g); type: ADME, organism-based; outline: as §2
Rattus norvegicus [29] = experiment: The biodistribution of the [125I]-labeled compound in rats after intravenous injection was evaluated in thyroid at 4.00 hrs; value ranges from 3.21-5.02 (ID.kg/g); type: ADME, organism-based, Thyroid gland; outline: as §3
Rattus norvegicus [30] = experiment: The biodistribution of the [125I]-labeled compound in rats after intravenous injection was evaluated in muscle at 1.00 hrs (ID.kg/g); type: ADME, organism-based, Muscle tissue; outline: as §3

CC(C)CN1CCN(c2ccc(I)cc2)CC1
Biodistribution (Rattus norvegicus [1]): 0.61% | Biodistribution (Rattus norvegicus [2]): 0.85% | Biodistribution (Rattus norvegicus [3]): 0.97% | Biodistribution (Rattus norvegicus [4]): 0.01 % ID·kg/g | Biodistribution (Rattus norvegicus [5]): 0.01 % ID·kg/g | Biodistribution (Rattus norvegicus [6]): 0.01 % ID·kg/g | Biodistribution (Rattus norvegicus [7]): 0.25% | Biodistribution (Rattus norvegicus [8]): 0.15% | Biodistribution (Rattus norvegicus [9]): 0.09% | Biodistribution (Rattus norvegicus [10]): 0.25% | Biodistribution (Rattus norvegicus [11]): 0.03 % ID·kg/g | Biodistribution (Rattus norvegicus [12]): 0.03 %ID·kg/g | Biodistribution (Rattus norvegicus [13]): 1.29% | Biodistribution (Rattus norvegicus [14]): 1.36% | Biodistribution (Rattus norvegicus [15]): 0.21% | Biodistribution (Rattus norvegicus [16]): 0.02 % ID·kg/g | Biodistribution (Rattus norvegicus [17]): 0.02 % ID·kg/g | Biodistribution (Rattus norvegicus [18]): 0.32% | Biodistribution (Rattus norvegicus [19]): 0.04% | Biodistribution (Rattus norvegicus [20]): 0.23% | Biodistribution (Rattus norvegicus [21]): 0.27% | Biodistribution (Rattus norvegicus [22]): 0.55% | Biodistribution (Rattus norvegicus [23]): 0.57% | Biodistribution (Rattus norvegicus [24]): 0.37% | Biodistribution (Rattus norvegicus [25]): 0.44% | Biodistribution (Rattus norvegicus [26]): 0.45% | Biodistribution (Rattus norvegicus [27]): 0.35% | Biodistribution (Rattus norvegicus [28]): 0.07% | Biodistribution (Rattus norvegicus [29]): 5.02% | Biodistribution (Rattus norvegicus [30]): 0.02 %ID·kg/g
